Measured values pooled from the literature.
Read-out: cell growth or viability

Compound	cell line	assay	setting	IC50 [µM]
Cc1ccc(CN2C(=O)C(=Nc3cccc(C)c3)c3ccccc32)cc1	B16	MTT	48 h	0.44
CN1CCC(NC2CCc3[nH]c4c(C(N)=O)ccc(-c5ccccc5Cl)c4c3C2)CC1 (stereo not drawn)	BXPC-3		96 h	0.0347
O=C1C(=Nc2ccccc2I)c2ccccc2N1Cc1ccc(Br)cc1	B16	MTT	48 h	15.2
Clc1ccc(-c2cc(CNc3cccc4cccnc34)on2)c(Cl)c1	Z-138	MTS	72 h	27.9
O=C(CSc1nc2ccccc2s1)N/N=C/c1ccc(OCC(=O)Nc2ccc(Br)cc2)cc1	Z-138	MTS	72 h	> 100
O=C1C(=Nc2ccc(Cl)cc2Br)c2ccccc2N1Cc1ccc([N+](=O)[O-])cc1	B16	MTT	48 h	2.14
Cc1cc2c(C(=O)O)cccc2n1-c1nc2c(c(NCc3ccccc3)n1)CCCN2	BXPC-3		72 h	0.7
O=c1cc(OCc2cc(-c3ccc(C(F)(F)F)cc3)no2)c2ccccc2o1	Z-138	MTS	72 h	> 100
Cc1cc2c(C(N)=O)cccc2n1-c1nc2c(c(NCc3ccccc3)n1)CCCN2	BXPC-3		72 h	0.8
N/C(=N\O)c1ccc(-c2cc(CNc3cccc4cccnc34)on2)cc1	Z-138	MTS	72 h	2.1
CONC(=O)c1cccc2c1cc(C)n2-c1nc2c(c(NCc3ccccc3)n1)CCCN2	ARP-1		72 h	2.1
O=C(CSc1nc2ccccc2s1)N/N=C/c1ccc(OCC(=O)Nc2cccc([N+](=O)[O-])c2)cc1	Z-138	MTS	72 h	> 100
O=c1[nH]cc(F)c(=O)[nH]1	DLD-1	MTT	72 h	2.68
FC(F)(F)c1cc(OCc2cc(-c3ccc(Cl)cc3Cl)no2)c2ccccc2n1	Z-138	MTS	72 h	> 100
O=C(CSc1nc2ccccc2s1)N/N=C/c1ccc(OCC(=O)Nc2cccc(Cl)c2)cc1	Z-138	MTS	72 h	> 100
Cc1ccc(CN2C(=O)C(=Nc3cccc(Cl)c3)c3ccccc32)cc1	B16	MTT	48 h	1.49
Cc1nc(Nc2ncc(C(=O)Nc3c(C)cccc3Cl)s2)cc(N2CC[C@H](O)C2)n1	Granta-519	ATP luminescence	72 h	> 10
CCc1ccc(N=C2C(=O)Nc3ccccc32)cc1	B16	MTT	48 h	37.3
N#Cc1ccc(-c2cc(COc3cc(C(F)(F)F)nc4ccccc34)on2)cc1	Z-138	MTS	72 h	36.7
O=C1Nc2ccccc2C1=Nc1ccccc1I	B16	MTT	48 h	7.38
N#Cc1ccc(-c2cc(CNc3cccc4cccnc34)on2)cc1	Z-138	MTS	72 h	10.8
